Data reported in ChEMBL document CHEMBL1142155, “Human beta-defensins kill Candida albicans in an energy-dependent and salt-sensitive manner without causing membrane disruption” (2007).
Active and inactive are the calls of the source. No cut-off for these calls is given here.

Columns and labels:
Candida albicans [1] = assay: Induction of ATP efflux in Candida albicans CAF4-2 at 1 uM; format: functional, organism-based
Procedure, shortened: (§1)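 10⁴ C. albicans cells given 31 μM Hst 5 or 1 μM hBD-3, with or without 2 h pretreatment in 1 mM NaN₃. Extracellular ATP read by luminometry at 0, 5, 15, 30, 45 and 60 min. Values come from per-experiment ATP standard curves, as pmol ATP per 10⁴ cells.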

Candida albicans [2] = assay: Induction of membrane permeabilization in Candida albicans assessed as calcein release at 0.8 uM after 90 min; format: functional
Procedure, shortened: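 Early-stationary yeast washed in 10 mM NaPB, loaded at 10⁷/ml with 5 μM (final) calcein-AM for 2 h at room temperature, then washed four times; 10⁶ cells given 0.8 μM hBD-3 or 32 μM Hst 5. Fluorescence (ex 485/em 530 nm) read every 5 min for 90 min. Percent release = (I_r − I_bkg)/(I_int − I_bkg) × 100, where I_int comes from boiling 10 min. Mean ± SD of three experiments.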

Candida albicans [3] = assay: Induction of ATP efflux in Candida albicans CAF4-2 at 1 uM in presence of 1 mM sodium azide; format: functional, organism-based; procedure, shortened: as §1

For CC[C@H](C)C(NC(=O)CN)C(=O)N[C@H](C(=O)N[C@@H](CC(N)=O)C(=O)N[C@H](C(=O)N[C@@H](CC(C)C)C(=O)N[C@@H](CCC(N)=O)C(=O)N[C@@H](CCCCN)C(=O)N[C@@H](Cc1ccc(O)cc1)C(=O)N[C@@H](Cc1ccc(O)cc1)C(=O)N[C@@H](CS)C(=O)N[C@@H](CCCNC(=N)N)C(=O)N[C@H](C(=O)N[C@@H](CCCNC(=N)N)C(=O)NCC(=O)NCC(=O)N[C@@H](CCCNC(=N)N)C(=O)N[C@@H](CS)C(=O)N[C@@H](C)C(=O)N[C@H](C(=O)N[C@@H](CC(C)C)C(=O)N[C@@H](CO)C(=O)N[C@@H](CS)C(=O)N[C@@H](CC(C)C)C(=O)N1CCC[C@H]1C(=O)N[C@@H](CCCCN)C(=O)N[C@@H](CCC(=O)O)C(=O)N[C@@H](CCC(=O)O)C(=O)N[C@@H](CCC(N)=O)C(=O)N[C@H](C(=O)NCC(=O)N[C@@H](CCCCN)C(=O)N[C@@H](CS)C(=O)N[C@@H](CO)C(=O)N[C@H](C(=O)N[C@@H](CCCNC(=N)N)C(=O)NCC(=O)N[C@@H](CCCNC(=N)N)C(=O)N[C@@H](CCCCN)C(=O)N[C@@H](CS)C(=O)N[C@@H](CS)C(=O)N[C@@H](CCCNC(=N)N)C(=O)N[C@@H](CCCNC(=N)N)C(=O)N[C@@H](CCCCN)C(=O)N[C@@H](CCCCN)C(=O)O)[C@@H](C)O)[C@@H](C)CC)C(C)C)C(C)C)[C@@H](C)O)[C@@H](C)CC (stereo partly drawn), the Activity (Candida albicans [1]) was “Active”, the Activity (Candida albicans [2]) was 24.2% and the Activity (Candida albicans [3]) was “inactive”.
